Assay results published in ChEMBL document CHEMBL3526048, “In vitro metabolism of rivoglitazone, a novel peroxisome proliferator-activated receptor γ agonist, in rat, monkey, and human liver microsomes and freshly isolated hepatocytes” (Drug Metab Dispos, 2011).

Tests used:
[1] = molecular target: T1, UDP-glucuronosyltransferase 1A10 (Homo sapiens, UniProt Q9HAW8); experiment: Activity of human UGT1A10 expressed in microsomes isolated from baculovirus infected insect cell assessed as enzyme-mediated 2-mercapto-3-(4-((6-methoxy-1-methyl-1H-benzo[d]imidazol-2-yl)methoxy)phenyl)propanoic acid formation at 20 uM after 4 hrs by radio-HPLC/LC-MS/MS analysis in presence of UDPGA; type: ADME
T1 sequence (Q9HAW8 whole entry): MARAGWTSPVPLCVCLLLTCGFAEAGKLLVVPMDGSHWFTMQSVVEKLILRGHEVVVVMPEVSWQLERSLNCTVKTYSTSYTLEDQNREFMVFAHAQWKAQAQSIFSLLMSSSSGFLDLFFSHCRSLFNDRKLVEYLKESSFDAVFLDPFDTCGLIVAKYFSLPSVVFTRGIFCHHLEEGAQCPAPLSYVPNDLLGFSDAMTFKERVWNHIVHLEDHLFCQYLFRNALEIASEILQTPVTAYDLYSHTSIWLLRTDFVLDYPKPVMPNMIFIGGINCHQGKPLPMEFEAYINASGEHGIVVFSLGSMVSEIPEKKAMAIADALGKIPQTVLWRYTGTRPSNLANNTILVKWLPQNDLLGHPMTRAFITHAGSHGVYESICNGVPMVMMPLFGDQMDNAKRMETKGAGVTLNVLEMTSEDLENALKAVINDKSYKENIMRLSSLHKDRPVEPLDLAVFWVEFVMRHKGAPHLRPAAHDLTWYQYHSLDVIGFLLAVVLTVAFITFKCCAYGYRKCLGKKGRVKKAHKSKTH
How it was run: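 Alamethicin (50 μg/mg protein, 15 min on ice) pretreated expressed human UGT microsomes (1 mg/ml protein) from baculovirus-infected insect cells. Incubation with [¹⁴C]rivoglitazone (20 μM) in 100 mM Tris-HCl (pH 7.5) with 10 mM MgCl₂, started by 5 mM UDPGA, 4 h at 37°C with shaking. UGT insect-cell control supersomes were run alongside. Acetonitrile stop, concentrated supernatant analysed by radio-HPLC, LC-MS and LC-MS/MS.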

[2] = Drug metabolism in po dosed monkey liver microsomes assessed as formation of 5-(4-((6-methoxy-1H-benzo[d]imidazol-2-yl)methoxy)benzyl)thiazolidine-2,4-dione; type: ADME, Macaca mulatta; settings: rhesus monkey
[3] = Drug metabolism in human hepatocytes assessed as formation of 3-(4-((6-methoxy-1-methyl-1H-benzo[d]imidazol-2-yl)methoxy)phenyl)-2-(methylthio)propanamide at 30 uM after 3 hrs by radio-HPLC/LC-MS/MS analysis in presence of NADPH-generating system/SAM; type: ADME, cell-based, Hepatocyte
[4] = molecular target: Cytochrome P450 2C9 (Homo sapiens, UniProt P11712); experiment: (§1) Activity of human CYP2C9 expressed in microsomes isolated from baculovirus infected insect cell assessed as enzyme-mediated 5-(4-((6-methoxy-1H-benzo[d]imidazol-2-yl)methoxy)benzyl)thiazolidine-2,4-dione formation at 20 uM after 2 hrs by radio-HPLC/LC-MS/MS analysis in presence of NADPH-generating system and NADPH-generating system/SAM; type: ADME
Sequence of Cytochrome P450 2C9 (P11712 whole entry): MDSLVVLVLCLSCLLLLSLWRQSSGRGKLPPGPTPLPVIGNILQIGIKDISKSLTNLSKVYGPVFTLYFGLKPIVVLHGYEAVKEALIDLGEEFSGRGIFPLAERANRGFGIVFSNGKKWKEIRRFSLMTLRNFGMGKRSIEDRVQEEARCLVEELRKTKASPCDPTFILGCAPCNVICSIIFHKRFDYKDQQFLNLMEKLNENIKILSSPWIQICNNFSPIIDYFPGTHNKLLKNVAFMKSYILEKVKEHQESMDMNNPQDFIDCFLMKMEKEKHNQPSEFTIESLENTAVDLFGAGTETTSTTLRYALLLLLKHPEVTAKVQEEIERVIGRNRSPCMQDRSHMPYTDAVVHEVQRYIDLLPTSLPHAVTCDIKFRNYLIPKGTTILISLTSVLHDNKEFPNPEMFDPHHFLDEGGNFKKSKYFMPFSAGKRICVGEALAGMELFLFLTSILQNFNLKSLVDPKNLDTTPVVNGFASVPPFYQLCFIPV

[5] = molecular target: Cytochrome P450 3A4 (Homo sapiens, UniProt P08684); experiment: as §1, with “CYP3A4” for “CYP2C9”; type: ADME
Sequence of Cytochrome P450 3A4 (P08684 whole entry): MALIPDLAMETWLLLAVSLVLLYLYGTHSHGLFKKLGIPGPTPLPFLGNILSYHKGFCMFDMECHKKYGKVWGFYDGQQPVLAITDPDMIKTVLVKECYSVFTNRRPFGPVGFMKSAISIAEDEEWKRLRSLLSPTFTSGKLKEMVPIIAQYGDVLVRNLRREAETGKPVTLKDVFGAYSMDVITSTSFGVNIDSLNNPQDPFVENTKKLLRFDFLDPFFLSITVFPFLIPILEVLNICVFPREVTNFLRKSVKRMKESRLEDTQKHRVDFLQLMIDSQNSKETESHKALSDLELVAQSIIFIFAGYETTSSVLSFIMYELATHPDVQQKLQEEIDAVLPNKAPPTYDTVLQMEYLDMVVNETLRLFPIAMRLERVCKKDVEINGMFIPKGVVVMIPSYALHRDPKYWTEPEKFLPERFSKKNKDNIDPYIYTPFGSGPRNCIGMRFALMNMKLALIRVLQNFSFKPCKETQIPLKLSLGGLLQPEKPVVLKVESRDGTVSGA

[6] = molecular target: Cytochrome P450 2D6 (Homo sapiens, UniProt P10635); experiment: Activity of human CYP2D6 expressed in microsomes isolated from baculovirus infected insect cell assessed as enzyme-mediated 2-mercapto-3-(4-((6-methoxy-1-methyl-1H-benzo[d]imidazol-2-yl)methoxy)phenyl)propanoic acid formation at 20 uM after 2 hrs by radio-HPLC/LC-MS/MS analysis in presence of NADPH-generating system; type: ADME
Sequence of Cytochrome P450 2D6 (P10635 whole entry): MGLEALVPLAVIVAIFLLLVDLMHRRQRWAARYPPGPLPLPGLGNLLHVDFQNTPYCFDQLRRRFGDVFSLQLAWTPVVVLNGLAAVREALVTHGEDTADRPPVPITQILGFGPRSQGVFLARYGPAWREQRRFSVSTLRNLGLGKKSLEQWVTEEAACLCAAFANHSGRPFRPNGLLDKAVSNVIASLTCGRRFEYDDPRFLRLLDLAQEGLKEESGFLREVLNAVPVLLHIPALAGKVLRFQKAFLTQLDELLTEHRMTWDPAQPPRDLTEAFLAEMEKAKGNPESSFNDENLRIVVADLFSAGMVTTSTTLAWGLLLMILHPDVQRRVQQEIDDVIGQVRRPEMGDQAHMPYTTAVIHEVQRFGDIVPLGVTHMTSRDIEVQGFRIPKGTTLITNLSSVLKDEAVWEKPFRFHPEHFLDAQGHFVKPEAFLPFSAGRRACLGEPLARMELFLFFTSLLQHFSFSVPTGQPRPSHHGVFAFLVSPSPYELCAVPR
How it was run: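 Baculovirus-insect-cell microsomes expressing the human CYP (1 mg/ml protein) were incubated with [14C]rivoglitazone (20 μM) in 50 mM potassium phosphate (pH 7.4) or 100 mM Tris-HCl (pH 7.5) with an NADPH-generating system (2 mM NADP+, 20 mM glucose 6-phosphate, 2 units/ml G6PDH, 10 mM MgCl2) for 2 h at 37°C. Insect-cell control supersomes served as the control. Reactions were stopped with acetonitrile, and the concentrated supernatants were analysed by radio-HPLC, LC-MS and LC-MS/MS.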

[7] = molecular target: T2, Cytochrome P450 2C8 (Homo sapiens, UniProt P10632); experiment: Activity of human CYP2C8 expressed in microsomes isolated from baculovirus infected insect cell assessed as enzyme-mediated 2-amino-3-((1-carboxy-2-(4-((6-methoxy-1-methyl-1H-benzo[d]imidazol-2-yl)methoxy)phenyl)ethyl)disulfanyl)propanoic acid formation at 20 uM after 2 hrs by radio-HPLC/LC-MS/MS analysis; type: ADME
T2 sequence (P10632 whole entry): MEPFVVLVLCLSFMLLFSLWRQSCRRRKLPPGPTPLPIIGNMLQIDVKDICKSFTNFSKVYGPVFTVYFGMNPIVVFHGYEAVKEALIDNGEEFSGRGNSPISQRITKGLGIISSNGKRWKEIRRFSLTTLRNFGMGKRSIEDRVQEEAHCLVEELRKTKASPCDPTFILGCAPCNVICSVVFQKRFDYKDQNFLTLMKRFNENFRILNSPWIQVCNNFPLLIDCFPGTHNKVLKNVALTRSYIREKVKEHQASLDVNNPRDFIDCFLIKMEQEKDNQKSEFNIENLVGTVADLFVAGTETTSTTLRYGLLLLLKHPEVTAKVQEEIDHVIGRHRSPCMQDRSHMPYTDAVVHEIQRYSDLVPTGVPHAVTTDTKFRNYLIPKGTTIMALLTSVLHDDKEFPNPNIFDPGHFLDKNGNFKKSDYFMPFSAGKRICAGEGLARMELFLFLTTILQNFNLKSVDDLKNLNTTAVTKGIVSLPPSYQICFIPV
How it was run: (§2)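 Baculovirus/insect-cell microsomes expressing single human CYPs, 1 mg/ml protein, with 50 mM potassium phosphate (pH 7.4) or 100 mM Tris-HCl (pH 7.5). NADPH-generating system: 2 mM NADP⁺, 20 mM glucose 6-phosphate, 2 units/ml G6PDH, 10 mM MgCl₂. [¹⁴C]rivoglitazone at 20 μM, 2 h at 37°C with shaking. Control used insect-cell control supersomes. Stopped with acetonitrile; supernatant concentrated under nitrogen; metabolites analysed by radio-HPLC, LC-MS and LC-MS/MS.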

[8] = molecular target: T3, Cytochrome P450 1A2 (Homo sapiens, UniProt P05177); experiment: Activity of human CYP1A2 expressed in microsomes isolated from baculovirus infected insect cell assessed as enzyme-mediated 2-mercapto-3-(4-((6-methoxy-1-methyl-1H-benzo[d]imidazol-2-yl)methoxy)phenyl)propanamide formation at 20 uM after 2 hrs by radio-HPLC/LC-MS/MS analysis in presence of NADPH-generating system and NADPH-generating system/SAM; type: ADME; how it was run: as §2
T3 sequence (P05177 whole entry): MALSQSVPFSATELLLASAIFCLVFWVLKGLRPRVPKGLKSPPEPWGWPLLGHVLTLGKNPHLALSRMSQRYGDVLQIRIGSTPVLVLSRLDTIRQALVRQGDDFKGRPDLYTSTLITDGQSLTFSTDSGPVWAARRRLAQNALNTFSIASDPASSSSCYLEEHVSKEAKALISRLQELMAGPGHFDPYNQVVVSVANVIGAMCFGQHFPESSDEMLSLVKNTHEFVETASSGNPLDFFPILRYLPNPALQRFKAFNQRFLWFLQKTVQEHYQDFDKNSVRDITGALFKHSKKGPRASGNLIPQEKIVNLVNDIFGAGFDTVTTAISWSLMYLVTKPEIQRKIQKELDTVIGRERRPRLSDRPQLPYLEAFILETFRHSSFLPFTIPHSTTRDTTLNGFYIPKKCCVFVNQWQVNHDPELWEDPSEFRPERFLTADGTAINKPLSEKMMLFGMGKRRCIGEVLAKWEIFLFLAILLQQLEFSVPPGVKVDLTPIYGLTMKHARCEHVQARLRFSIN

With `COc1ccc2nc(COc3ccc(C[14CH]4SC(=O)NC4=O)cc3)n(C)c2c1.Cl` (racemic) the Drug metabolism [1] was “metabolite_not_detected”, the Drug metabolism [2] was “metabolite_detected” and the Drug metabolism [3] was “metabolite_detected”. The Drug metabolism [4] was “metabolite_detected”, the Drug metabolism [5] was “metabolite_detected” and the Drug metabolism [6] was “metabolite_detected”. For the same compound, the Drug metabolism [7] was “metabolite_not_detected” and the Drug metabolism [8] was “metabolite_detected”.
